Assay results pooled from the literature.
Compare with care: the assays were run in different laboratories.
Read-out: cell growth or viability

CC(C)c1ccccc1[C@@H]1CCCN1C1CC2(CCN(c3ccc(C(=O)NS(=O)(=O)c4ccc(NC[C@H]5CC[C@](C)(O)CC5)c([N+](=O)[O-])c4)c(Oc4cnc5[nH]ccc5c4)c3)CC2)C1  IC50 (KMS-12-PE; ATP luminescence; 48 h): 0.00086 µM
Cc1noc2c1-c1ccccc1C(c1ccc(Cl)cc1)=N[C@H]2CC(N)=O  IC50 (MV4-11; ATP luminescence; 72 h): 0.412 µM
Cc1nc(Nc2ccc3c(c2)C(C)(C)C(=O)N3)c2ccccc2n1  IC50 (BEAS-2B; MTT): 38.4 µM
CN1Cc2c(N)cccc2C(=O)N1C1CCC(=O)NC1=O (stereo not drawn)  IC50 (MV4-11; CCK-8; 96 h): < 0.33 µM
Cc1nc(Nc2ccc3c(c2)/C(=C/c2ccccc2)C(=O)N3C)c2ccccc2n1  IC50 (BEAS-2B; MTT): 20.1 µM
CC1(C)CCC(CN2CCN(c3ccc(C(=O)NS(=O)(=O)c4ccc(NCC5CCOCC5)c([N+](=O)[O-])c4)c(Oc4cnc5[nH]ccc5c4)c3)CC2)=C(c2ccc(Cl)cc2)C1  IC50 (MV4-11; ATP luminescence; 48 h): 0.012 µM
Cc1nc(Nc2ccc3c(c2)/C(=C/c2ccccc2C)C(=O)N3)c2ccccc2n1  IC50 (BEAS-2B; MTT): 8.74 µM
C=CC(=O)NC1CCN(c2ncc3ncnc(Nc4ccc(Oc5ccc6c(c5)ncn6C)c(C)c4)c3n2)CC1  EC50 (647-V): 2.32 µM
COc1cc2ncnc(Nc3ccc4c(c3)/C(=C/c3ccccc3)C(=O)N4)c2cc1OC  IC50 (BEAS-2B; MTT): 17.5 µM
C[C@@H]1CN(c2ccc(-c3cc(C(=O)NCCOCCOCCOCCOCCOCCOCCNC(=O)/C=C/c4[nH]cc(C(=O)N[C@@H](CC(N)=O)c5ccc(F)c(Cl)c5)c4-c4ccc(Cl)cc4F)ccc3F)cc2NC(=O)c2ccc(F)cc2C(F)(F)F)C[C@H](C)N1C  viability (MV4-11; 4.64 µM; 5 days): 43.9%
Cn1cc(-n2cnc3c(NCc4nc5cc(Cl)c(Cl)cc5[nH]4)nc(N4CCOCC4)nc32)cn1  EC50 (MDA-MB-468; 5 days): 0.00921 µM
C[C@@H]1CN(c2ccc(-c3cc(C(=O)NCCOCCOCCOCCOCCNC(=O)Cn4cc(-c5[nH]cc(C(=O)N[C@@H](CC(N)=O)c6ccc(F)c(Cl)c6)c5-c5ccc(Cl)cc5F)cn4)ccc3F)cc2NC(=O)c2c[nH]c(=O)cc2C(F)(F)F)C[C@H](C)N1C  viability (MV4-11; 4.64 µM; 5 days): 27%
Cc1nc(Nc2ccc3c(c2)CC(=O)N3)c2ccccc2n1  IC50 (BEAS-2B; MTT): 8.76 µM
Cc1c(C(=O)O)ccc2c3n(nc12)[C@@H]1[C@H](C3)N(CC2CC2)[C@@]2(C(=O)Nc3cc(Cl)ccc32)[C@H]1c1cccc(Cl)c1F  IC50 (human Fibroblast; ATP luminescence): 0.012 µM
C=CC(=O)N1C[C@@H](n2nc(C#Cc3c(F)cc4c(ncn4C4CC4)c3F)c(C(N)=O)c2NC)C[C@@H]1COC  IC50 (RBE; MTT; 72 h): > 1 µM
